Measurements from article PMC11364137 (Materials Today Bio, 2024).

Legend:
[1] = system: S. aureus bacterial strain ATCC25923; assay: In vivo hernia mesh infection model; parameters: species or system New Zealand white rabbits; details: rabbit, 14 days after surgery
Procedure, shortened: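 Rabbit mesh-implant infection model; anaesthesia im 15 min pre-surgery with ketamine (70 mg kg), diazepam and chlorpromazine (1.5 mg kg⁻¹ each). S. aureus ATCC25923 was grown on LB agar 24 h, 37 °C, then overnight in LB and diluted in 0.9 % saline to a target 10^6 CFU.mL⁻¹. At 14 days animals were xylazine-sedated (im), CO₂-euthanised; implant fragments examined by light microscopy and SEM.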

S. aureus = assay: Resistance acquisition assay; format: cell-based, Staphylococcus aureus; details: second assay, concentration kept constant (half of the initial MIC), 30 days

Molecule | inflammatory reaction (histology) [1] | macroscopic observations at necropsy compared with uncoated mesh [1] | skin fistula, necrosis, or edema at necropsy ([1]; n = 7 per group) | bacteria presence in tissue (histology, S. aureus immunolabeling) ([1]; qualitative) | increase of relative MIC (S. aureus)
[H]/N=C(\N/C(=N/[H])NCCCCCCNC(=N)NC(=N)Nc1ccc(Cl)cc1)Nc1ccc(Cl)cc1 [CHX, Chlorhexidine] | moderate inflammatory reaction | less purulent material, weak hypervascularization, and better tissue integration | no animal developed skin fistula, necrosis, or edema | not recorded or noticeably reduced | 
CN(C)[C@@H]1C(O)=C(C(N)=O)C(=O)[C@@]2(O)C(O)=C3C(=O)c4c(O)cccc4[C@@](C)(O)[C@H]3C[C@@H]12 [tetracycline] |  |  |  |  | around 3 times
Poly(L-arginine) [PAR30] |  |  |  |  | strongly stable
